Key:
[1] = tested on: PDE-5; conditions: cited from earlier work
[2] = Stock solution stability; type: physicochemical; conditions: stock solution in methanol; for Long-term stability of stock solution, time with no significant change: 5 °C
How it was run: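 Methanol stock solutions of the analyte (500 µg/mL) and its deuterated internal standard (100 µg/mL) were tested for short-term and long-term stability. Working solutions were made by dilution in methanol. Stock and working solutions were stored at 2–8 °C.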

[3] = type: in vivo, human
How it was run: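 Single oral 20 mg tablet dose, test vs reference formulation, given fasting to 24 healthy Indian subjects. The test compound was measured in plasma by LC-MS/MS with a deuterated internal standard. 200 µL plasma was extracted on Strata-X-C SPE and run on a Synergi Hydro-RP C18 column. Mobile phase was methanol:10 mM ammonium formate pH 4.0 (90:10) at 0.9 mL/min, with positive ESI MRM. Calibration range was 0.50–500 ng/mL, and non-compartmental PK was calculated.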

[4] = Stability of tadalafil in human plasma under storage and process conditions; type: in vitro ADME
[5] = Whole blood stability; type: in vitro ADME, human; conditions: 25 °C
[6] = cited from earlier work
[7] = 20 mg oral, fasting, 24 subjects

| SMILES | Selectivity for PDE-5 over other PDE isozymes [1] | Long-term stability of stock solution, time with no significant change [2] | Short-term stability of stock solution, time remained stable ([2]; room temperature) | Intra subject variation of AUC 0-inf [3, 7] | Intra subject variation of AUC 0–168 h [3, 7] | Intra subject variation of Cmax [3, 7] | Cmax ([3]; male, human, plasma, po, 20 mg) | Tmax ([3]; male, human, plasma, po, 20 mg) | half-life ([3]; male, human, plasma, po, 20 mg) | Ratios of mean log-transformed Cmax, AUC0–168 h and AUC0-inf and their 90% confidence intervals ([3]; test vs reference, overall range, acceptance criterion 80%–125%) | Time found stable in plasma at room temperature ([4]; controlled blank plasma) | Time stable in extracted plasma samples, room temperature ([4]; extracted plasma samples) | Whole blood stability, time with no evidence of degradation [5] | Selectivity for PDE-5 over PDE-1–4 and PDE-7–10 [1] | Bioavailability [6] | Fraction of the metabolized drug excreted in the urine [6] |
| --- | --- | --- | --- | --- | --- | --- | --- | --- | --- | --- | --- | --- | --- | --- | --- | --- |
| CCCc1nn(C)c2c(=O)[nH]c(-c3cc(S(=O)(=O)N4CCN(C)CC4)ccc3OCC)nc12 [sildenafil] | 41 times | – | – | – | – | – | – | – | – | – | – | – | – | – | – | – |
| [2H]C([2H])([2H])N1CC(=O)N2[C@H](c3ccc4c(c3)OCO4)c3[nH]c4ccccc4c3C[C@@H]2C1=O [TAD-d3, tadalafil-d3] | – | up to 10 days | up to 7 h | – | – | – | – | – | – | – | – | – | – | – | – | – |
| CN1CC(=O)N2[C@H](c3ccc4c(c3)OCO4)c3[nH]c4ccccc4c3C[C@@H]2C1=O [tadalafil] | – | up to 10 days | – | 11.56 % CV | 10.09 % CV | 9.53 % CV | 396 ng/mL | ~2.37 h | 18.6 ± 2.47 h | 99.2% to 110.9 | up to 12 h | 12 h | up to 2 h | 1000 times | approximately 80% | one third |

Source: article PMC6104147 (Journal of Pharmaceutical Analysis, 2018)
